A short description of experiment [1]: inhibitors of TNFa-induced NFkB p65 translocation, primary screen, imaging, HUVEC, MLSMR starter and 10KST1 sets (AID 438;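 active = inhibition above 20% together with a positive visual image hit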;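 also: compound added about 3h40 before a 20 min TNFalpha stimulation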;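 as to inhibition: signal is the nuclear over cytoplasmic p65 intensity ratio per well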). The note with it: HUVEC TNFa-induced p65 nuclear translocation; cell count: measured here: nuclei count (cytotoxicity indicator), at 2.08 µM; inhibition: at 2 µM, stronger effect = higher value, 0% TNFa-plus-vehicle, 100% no-TNFa wells.
The nature of experiment [2]: endothelial E-selectin expression blockers – imaging, HUVEC, immunofluorescence, MLSMR starter and 10KST1 sets, primary screen (AID 487).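 As to inhibition: signal is fraction of cell area covered by stained E-selectin grains.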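 As to nuclei count: 100% = median nuclei count of all wells on the same plate.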 The note with it: HUVEC TNFalpha-induced E-selectin immunofluorescence imaging, at 2 µM; inhibition: stronger effect = higher value; nuclei count: measured here: cell number, toxicity.
Experiment [3] in a line: Primary imaging screen for DUSP6 inhibitors that restore phospho-Erk in transfected HeLa cells, chemical complementation (AID 609;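 active = compounds giving at least 50% inhibition in the cell-based MKP-3 phosphatase rescue imaging test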;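 as to inhibition: phospho-Erk level distribution per well compared with pooled transfected vehicle control wells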). The note with it: HeLa MKP-3 transfected, phospho-Erk imaging KS statistic, at 10 µM, cells stimulated with TPA for 15 min.
The target in experiment [4] is Dual specificity protein phosphatase 6 (Homo sapiens) (UniProt Q16828). The experiment is described as above. The note with it: HeLa MKP-3 transfected, phospho-Erk imaging KS statistic; at 10 µM; stronger effect = higher value; cells stimulated with TPA for 15 min.
Sequence of Dual specificity protein phosphatase 6 (Homo sapiens) (Q16828 whole entry, looked up): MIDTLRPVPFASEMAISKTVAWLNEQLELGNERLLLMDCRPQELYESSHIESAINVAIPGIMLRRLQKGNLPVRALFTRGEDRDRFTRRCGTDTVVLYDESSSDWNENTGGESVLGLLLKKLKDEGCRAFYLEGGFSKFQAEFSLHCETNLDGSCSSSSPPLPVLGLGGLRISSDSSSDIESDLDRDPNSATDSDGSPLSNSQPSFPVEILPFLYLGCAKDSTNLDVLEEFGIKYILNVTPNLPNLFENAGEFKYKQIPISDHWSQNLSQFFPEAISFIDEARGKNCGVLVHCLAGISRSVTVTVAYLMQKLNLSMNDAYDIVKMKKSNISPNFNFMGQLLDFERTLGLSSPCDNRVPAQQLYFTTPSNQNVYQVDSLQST
Experiment [5] has as its target Voltage-gated potassium channel subunit beta-2 (Rattus norvegicus) (UniProt P62483). Description: inhibitors of rat Kvbeta2 reductase activity – biochemical, NADPH fluorescence, primary screen (AID 622;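 active = fluorescence slope higher than the sample average by over 3 SD, cut at about -0.22 in these data, passing the limit was not always enough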;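 also: slope of raw intensity against log time taken from 70 to 1610 s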). The note with it: recombinant KvBeta, 4-cyanobenzaldehyde reduction, at 10 µM, stronger effect = higher value.
For experiment [6] the target is unchanged. Description: enhancers of rat Kvbeta2 NADPH turnover – biochemical, NADPH fluorescence, primary screen (AID 623;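 active = NADPH fluorescence slope more negative than the mean of all samples by about 3 SD, 99.7% confidence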;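 also: fluorescence intensity change per second fitted from 20 to 320 s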). The settings on record: Recombinant KvBeta, NADPH fluorescence decrease slope, 10 min; at 10 µM; stronger effect = lower value.
The target of experiment [7] is Alpha-2C adrenergic receptor (Homo sapiens) (UniProt P18825). Description: compounds altering alpha2C-coupled GIRK flux – cell-based, HEK293 alpha2C/GIRK1/2, thallium flux, primary screen (AID 624;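 active = fluorescence slope after compound addition differing from the mean of all screened samples at 99.7% confidence, in either direction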;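 also: slope of fluorescence ratio to pre-addition baseline per second over 15 to 24 s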). The note with it: thallium flux BTC fluorescence, at 10 µM, actives lie on both sides.
Sequence of Alpha-2C adrenergic receptor (Homo sapiens) (P18825 whole entry, looked up): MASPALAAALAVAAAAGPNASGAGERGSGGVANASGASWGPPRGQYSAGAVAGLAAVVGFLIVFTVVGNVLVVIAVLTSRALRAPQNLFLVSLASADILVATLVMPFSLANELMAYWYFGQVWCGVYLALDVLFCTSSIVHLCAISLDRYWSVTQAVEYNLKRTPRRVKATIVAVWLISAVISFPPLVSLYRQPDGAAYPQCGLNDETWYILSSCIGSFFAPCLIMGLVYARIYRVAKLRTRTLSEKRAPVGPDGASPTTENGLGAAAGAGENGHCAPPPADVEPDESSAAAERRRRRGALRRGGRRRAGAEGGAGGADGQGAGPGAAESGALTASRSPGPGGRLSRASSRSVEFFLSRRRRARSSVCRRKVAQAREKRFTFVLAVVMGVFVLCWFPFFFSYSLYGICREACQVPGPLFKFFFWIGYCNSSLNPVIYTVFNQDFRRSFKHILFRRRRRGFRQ
The nature of experiment [8]: inhibitors of larval lipid processing in zebrafish, primary screen, whole organism, PED6 fluorescence, gall bladder and intestine (AID 686;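 active = a full or partial loss of lipid-probe fluorescence in the fish gall bladder, intestine or both, judged by eye; inactive = no fluorescence loss, or compound toxic to the fish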;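 also: larvae 5 to 7 days old with five fish per well; signal comes from phospholipase A2 cleavage of quenched PED6 carried via bile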). The settings on record: Zebrafish larvae PED6 lipid processing, fluorescence scoring; screened at 20 µM (by protocol). A digest of the protocol: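 Incubation: overnight exposure of larvae to compound plus PED6 / Test system: live zebrafish larvae aged 5-7 days, whole organism / Amount: 5 larvae per well / Read-out basis: visual per-well fluorescence inhibition score / Signal: visual fluorescence microscopy scoring of gall bladder, gut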

The nature of experiment [9]: loss of swimming-algae plug formation – whole organism, Chlamydomonas reinhardtii, WT vs cilia-less mutant, absorbance, 96-well, primary screen (AID 463189;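 active = inhibition at or above 50% relative to wild type and mutant plate controls; inactive = inhibition below 50%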;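 also: 0% = wild type cc124 cells in DMSO and 100% = ciliumless bld1 mutant cells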). The settings on record: Chlamydomonas reinhardtii gravitaxis, OD600 absorbance, 2 days; at 10 µM; stronger effect = higher value.
Setting [10] is: measured here: cell density z-score.
The mark [11] stands for this setting: measured here: nuclear c-Myc green intensity z-score.
Where [12] appears, read: measured here: nuclear pErk red intensity z-score, stronger effect = higher value.

The source made the active and inactive calls.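 The calls were made as follows, unless noted: active = visually confirmed hit in the image check and inhibition above 20%; inconclusive = visually confirmed hit but inhibition not above 20%; inactive = no visual hit in the image check.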

Sequence of Voltage-gated potassium channel subunit beta-2 (Rattus norvegicus) (P62483 whole entry, looked up): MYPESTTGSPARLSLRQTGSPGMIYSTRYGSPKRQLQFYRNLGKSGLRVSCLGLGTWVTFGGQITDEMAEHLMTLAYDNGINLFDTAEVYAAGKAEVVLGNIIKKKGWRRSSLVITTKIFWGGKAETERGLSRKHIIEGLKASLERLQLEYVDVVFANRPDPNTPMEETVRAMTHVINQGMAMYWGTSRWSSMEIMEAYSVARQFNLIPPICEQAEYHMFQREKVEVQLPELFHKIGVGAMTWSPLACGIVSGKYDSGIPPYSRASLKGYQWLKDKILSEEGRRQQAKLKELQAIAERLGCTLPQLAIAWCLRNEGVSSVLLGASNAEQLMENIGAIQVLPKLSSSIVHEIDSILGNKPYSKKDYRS

As to `Cn1cc(C(=O)NCN2CCCCC2)c2ccccc21`, in experiment [1], the cell count was found to be 637. In addition, the inhibition in [1] was -1.9% (inactive); in [2] it was 33.7% (inactive); in [4], -5.89% (inactive); in [9], -12.4% (inactive). The same compound registered a nuclei count in [2] of 201%. Further, the z-score is 0.345 in [3] (setting [10]), -0.8 in experiment [3] (setting [11]) and -0.0314 in experiment [3] (setting [12]). The fluorescence slope in [5] is -0.45 (inactive). In experiment [6], the NADPH fluorescence slope was -0.000261 (inactive). In addition, the slope in experiment [7] was 0.00517 (inactive). Moreover, in experiment [8], the outcome was inactive.
In the case of `O=C(O)CC(NCc1ccco1)C(=O)OCCc1ccccc1` (centres undefined), the cell count in experiment [1] was 534. Also, the inhibition in experiment [1] was -1.9% (inactive); in experiment [2] it was 6.5% (inactive); in experiment [4], -1.75% (inactive); in [9], 32.9% (inactive). The nuclei count in [2] came to 116%. For the same compound, the z-score in experiment [3] (setting [10]) was -0.641; in experiment [3] (setting [11]), 0.383; in experiment [3] (setting [12]) it was -0.409. Moreover, in experiment [5], the fluorescence slope is -0.398 (inactive). In addition, the NADPH fluorescence slope in experiment [6] is 5.7e-06 (inactive). Moreover, the slope in experiment [7] is 0.00596 (inactive). Besides, the outcome in experiment [8] was inactive.
`CSc1nc(O)c(Cc2ccccc2)c(=O)[nH]1`: the cell count in [1] was found to be 543. Besides, the inhibition in experiment [1] is 5.9% (inactive); in [2], 23.6% (inactive); in experiment [4] it was 1.6e-07% (inactive); in experiment [9] it was 33.4% (inactive). For the same compound, in experiment [2], the nuclei count amounted to 105%. In addition, the figures for the z-score in experiment [3] (setting [10]), in [3] (setting [11]) and in experiment [3] (setting [12]) were -0.704, -0.524 and -0.136, respectively. Also, the fluorescence slope in [5] was -0.403 (inactive). Besides, the NADPH fluorescence slope in [6] is 2.5e-05 (inactive). Also, the slope in [7] is 0.00553 (inactive). Further, the compound was called inactive in experiment [8].
Consider `CCCc1nn(C)c2c1C(c1cccnc1)C(C#N)=C(N)O2` (centres undefined), for which, in experiment [1], the cell count worked out at 521. Further, the inhibition in experiment [1] was -5.3% (inactive); in experiment [2] it was -50.3% (inactive); in experiment [4], 9.61% (inactive); in experiment [9], 14.7% (inactive). In experiment [2], this compound came in with a nuclei count of 183%. For the same compound, the results for the z-score in [3] (setting [10]), in experiment [3] (setting [11]) and in experiment [3] (setting [12]) were 0.834, 0.991 and -0.817, respectively. The fluorescence slope in [5] was -0.274 (inactive). In addition, in [6], the NADPH fluorescence slope was 4.2e-08 (inactive). Besides, in experiment [7], the slope was 0.00487 (inactive). For the same compound, in experiment [8], the call was inactive.
Take `COc1cc(C2CC(C(F)(F)F)n3ncc(C(=O)O)c3N2)cc(OC)c1OC` (centres undefined): the cell count in [1] is 515. The inhibition was -6.9% (inactive) in experiment [1], 18.3% (inactive) in [2], -2.07% (inactive) in experiment [4] and -0.326% (inactive) in [9]. The nuclei count in [2] came out at 119%. Besides, the z-score in [3] (setting [10]) is -0.754; in experiment [3] (setting [11]), 0.674; in experiment [3] (setting [12]), 1.11. In addition, in experiment [5], the fluorescence slope is -0.517 (inactive). Besides, the NADPH fluorescence slope in experiment [6] was -9.9e-05 (inactive). In [7], the slope is 0.0046 (inactive). For the same compound, the call in experiment [8] was inactive.
Consider `COc1ccc(-c2oc3ncn4nc(Cc5ccccc5)nc4c3c2-c2ccc(OC)cc2)cc1`, for which the cell count in experiment [1] worked out at 561. In addition, the inhibition in experiment [1] is -7.8% (inactive); in experiment [2] it was -106% (inactive); in experiment [4], -6.06% (inactive); in [9], -5.31% (inactive). The compound also had a nuclei count in experiment [2] of 175%. The figures for the z-score in experiment [3] (setting [10]), in [3] (setting [11]) and in [3] (setting [12]) were 0.18, 0.751 and 0.443, respectively. The fluorescence slope in experiment [5] is -0.319 (inactive). Besides, the NADPH fluorescence slope in experiment [6] is -1.7e-05 (inactive). In experiment [7], the slope is 0.0116 (inactive). Besides, the outcome in experiment [8] was inactive.
For the compound `CCOC(=O)CC(=O)CSc1nc2c(cc1C#N)CCCCC2`, the cell count in experiment [1] is 510. Further, the inhibition is -8.3% (inactive) in experiment [1], -29.1% (inactive) in [2], 6.51% (inactive) in experiment [4] and 12.7% (inactive) in experiment [9]. In experiment [2], this compound displayed a nuclei count of 114%. In addition, the results for the z-score in experiment [3] (setting [10]), in [3] (setting [11]) and in [3] (setting [12]) were -0.0989, -0.82 and 0.239, respectively. Moreover, the fluorescence slope in experiment [5] was -0.342 (inactive). The NADPH fluorescence slope in experiment [6] was -3e-05 (inactive). Also, in experiment [7], the slope is 0.00873 (inactive). Further, in experiment [8], the call was inactive.
For `CCOC(=O)CSc1nc(-c2ccncc2)ccc1C#N`, the cell count in [1] was 688. For the same compound, the inhibition in experiment [1] is -16.1% (inactive); in experiment [2], -23.4% (inactive); in experiment [4] it was -3.95% (inactive); in [9] it was -7.15% (inactive). The same compound had a nuclei count in experiment [2] of 174%. In addition, the values for the z-score in experiment [3] (setting [10]), in experiment [3] (setting [11]) and in experiment [3] (setting [12]) were -1.46, -0.434 and 0.758, respectively. In addition, the fluorescence slope in experiment [5] is -0.355 (inactive). For the same compound, the NADPH fluorescence slope in [6] was -2e-05 (inactive). The slope in experiment [7] is 0.00882 (inactive). The result in [8] was inactive.
For `CCOc1ccc(/C(O)=C2/C(=O)C(=O)N(CCN(C)C)C2c2ccccc2)cc1Cl` (centres undefined), the cell count in experiment [1] turned out to be 539. In addition, the inhibition in experiment [1] is -10.3% (inactive); in experiment [2], -64% (inactive); in [4], 2.92% (inactive); in experiment [9], 2.01% (inactive). In experiment [2], this compound registered a nuclei count of 156%. For the same compound, the figures for the z-score in [3] (setting [10]), in experiment [3] (setting [11]) and in experiment [3] (setting [12]) were 2.52, 0.178 and -1.22, respectively. Moreover, the fluorescence slope in [5] is -0.502 (inactive). The NADPH fluorescence slope in experiment [6] is -5.4e-05 (inactive). The slope in [7] was 0.00531 (inactive). The result in [8] was inactive.
Regarding `CCOC(=O)CC1=C(C(=O)OCC)C(c2ccc(OC)c(OC)c2)C(C#N)=C(N)O1` (centres undefined), in experiment [1], the cell count was 471. The inhibition is -4.3% (inactive) in [1], -157% (inactive) in experiment [2], 4.25% (inactive) in experiment [4] and 24.9% (inactive) in experiment [9]. The same compound gave a nuclei count in [2] of 163%. In addition, the z-score in [3] (setting [10]) was -0.376; in [3] (setting [11]), -0.993; in experiment [3] (setting [12]), -1.45. The fluorescence slope in [5] is -0.359 (inactive). For the same compound, in experiment [6], the NADPH fluorescence slope was 6.8e-06 (inactive). For the same compound, the slope in [7] was 0.00447 (inactive). Besides, the compound was called inactive in experiment [8].
In the case of `CCCOc1ccc(N2C(=O)CC(N(Cc3ccc(S(N)(=O)=O)cc3)C(=O)CC)C2=O)cc1` (centres undefined), in [1], the cell count was 441. Besides, the inhibition in experiment [1] is -4.6% (inactive); in [2], -308% (inactive); in experiment [4] it was -7.28% (inactive); in [9], 2.36% (inactive). The nuclei count in [2] is 184%. The z-score in [3] (setting [10]) was -0.613; in experiment [3] (setting [11]), 0.516; in experiment [3] (setting [12]) it was 0.905. In [5], the fluorescence slope was -0.326 (inactive). The NADPH fluorescence slope in experiment [6] was 1.9e-05 (inactive). For the same compound, the slope in experiment [7] is 0.00479 (inactive). In addition, the compound was called inactive in experiment [8].
Take `COc1cccc(CNc2ccc(Br)cn2)c1O`: the cell count in experiment [1] amounted to 544. Also, the inhibition was -3.4% (inactive) in experiment [1], -2.4% (inactive) in experiment [2], 3.5% (inactive) in experiment [4] and 6.48% (inactive) in [9]. The nuclei count in experiment [2] was 167%. Besides, the z-score is -0.809 in [3] (setting [10]), -0.901 in [3] (setting [11]) and -0.106 in experiment [3] (setting [12]). The fluorescence slope in experiment [5] is -0.316 (inactive). Further, the NADPH fluorescence slope in [6] was 1.4e-05 (inactive). In addition, the slope in experiment [7] is 0.00431 (inactive). The outcome in experiment [8] was inactive.
Take `Cc1ccc(N2C(=O)[C@@H]3[C@H](C2=O)C2CCCN2[C@@H]3C(=O)c2ccccc2)cc1` (some centres undefined): the cell count in experiment [1] amounted to 329. For the same compound, the inhibition in experiment [1] is -6.6% (inactive); in experiment [2], -25.8% (inactive); in experiment [4], -8.59% (inactive); in [9], 0.279% (inactive). In experiment [2], this compound yielded a nuclei count of 146%. Besides, the z-score in experiment [3] (setting [10]) is 1.29; in experiment [3] (setting [11]), -0.857; in experiment [3] (setting [12]), 1.07. The fluorescence slope in experiment [5] is -0.42 (inactive). The NADPH fluorescence slope in experiment [6] was -0.000146 (inactive). The slope in experiment [7] is 0.00854 (inactive). Moreover, the compound was classed as inactive in [8].

For the origin of these results see PubChem BioAssay.
